Measured values from different studies.
Compare with care: the assays were run in different laboratories.
Adora1: Adenosine receptor A1 (Adora1, Rattus norvegicus, UniProt P25099)
HRH1: Histamine H1 receptor (HRH1, Homo sapiens, UniProt P35367)

| SMILES | target | observed | action | method | pH | setting | Ki [µM] |
| --- | --- | --- | --- | --- | --- | --- | --- |
| CC(C)CN1CCCn2c1nc1c2c(=O)n(C)c(=O)n1C | Adora1 | ligand displacement |  | radioligand |  | cell membranes | 2.69 |
| Nc1nc2c(c(=O)[nH]1)N(C=O)[C@H](CNc1ccc(C(=O)N[C@@H](CCC(=O)O)C(=O)O)cc1)CN2 | Proton-coupled folate transporter (Homo sapiens, UniProt Q96NT5) | transporter uptake | inhibitor | radiometric | pH 5.5 |  | 0.38 |
| NC(=O)CCNC(=S)NCCCC[C@H](NS(=O)(=O)c1cccc(F)c1)C(=O)N[C@@H](Cc1c[nH]c2ccccc12)C(=O)NC1CCC1 | NAD-dependent protein deacylase sirtuin-5, mitochondrial (SIRT5, Homo sapiens, UniProt Q9NXA8) | enzyme activity | inhibitor |  |  |  | 3.3 |
| C#CCN1CCCn2c1nc1c2c(=O)n(C)c(=O)n1C | Adora1 | ligand displacement |  | radioligand |  | cell membranes | ≥ 25 |
| CN1CCC(C2c3ccccc3C=Cc3ccccc32)CC1 | HRH1 | cell-free assay |  | radioligand |  |  | 0.000501 |
| CCCCN1CCCn2c1nc1c2c(=O)n(C)c(=O)n1C | Adora1 | ligand displacement |  | radioligand |  | cell membranes | 4.32 |
| CC(C)[C@@H](CC[C@@H](C)[C@H]1CC[C@H]2[C@@H]3[C@H](O)C[C@H]4C[C@@H](NCCCNCCCCNCCCN)CC[C@]4(C)[C@H]3CC[C@]12C)OS(=O)(=O)O | Tyrosine-protein phosphatase non-receptor type 2 (PTPN2, Homo sapiens, UniProt P17706) | enzyme activity | inhibitor |  |  |  | 6 |
| CN(C)c1ccc(/C=C/C=C2\CCc3ccc(OCCCN4CCCCC4)cc3C2=O)cc1 | HRH1 | ligand displacement |  | radioligand |  | cell membranes | 1.97 |
| CN1CCN(c2ccc(-c3ccnn3-c3ccc(S(N)(=O)=O)cc3)cc2)CC1 | Carbonic anhydrase 9 (CA9, Homo sapiens, UniProt Q16790) | enzyme activity | inhibitor |  |  |  | 0.288 |
| CC[C@H](C)[C@H](NC(=O)[C@H](CCC(=O)O)NC(=O)[C@H](CC(=O)O)NC(=O)CNC(=O)[C@H](CC(C)C)NC(=O)[C@H](CCCNC(=N)N)NC(=O)[C@H](CCC(N)=O)NC(=O)[C@H](CC(C)C)NC(=O)[C@H](CO)NC(=O)[C@H](CCC(N)=O)NC(=O)[C@@H](NC(=O)[C@H](CC(C)C)NC(=O)[C@H](Cc1c[nH]c2ccccc12)NC(=O)[C@@H](NC(=O)[C@H](CCC(=O)O)NC(=O)[C@@H]1CCCN1C(=O)[C@H](CCCNC(=N)N)NC(C)=O)[C@@H](C)CC)[C@@H](C)O)C(=O)N[C@@H](CC(N)=O)C(=O)N[C@@H](C)C(=O)N[C@@H](Cc1ccc(O)cc1)C(=O)N[C@@H](Cc1ccc(O)cc1)C(=O)N[C@@H](C)C(=O)N[C@@H](CCCNC(=N)N)C(N)=O | Induced myeloid leukemia cell differentiation protein Mcl-1 (MCL1, Homo sapiens, UniProt Q07820) | ligand displacement |  | FP |  |  | 0.0034 |
| O=C1CCCc2ccc(OCc3ccc(OCCCN4CCCCC4)cc3)cc21 | HRH1 | ligand displacement |  | radioligand |  | cell membranes | 3.69 |
| CCCCN1CCC(COC(=O)c2ccc(N)c(OCF)c2)CC1 | Beta-1 adrenergic receptor (ADRB1, Homo sapiens, UniProt P08588) | cell-free assay |  | radioligand |  |  | > 10 |
